Screening data deposited in PubChem BioAssay by The Scripps Research Institute Molecular Screening Center.
TRPML3 agonist: human mucolipin-3 channel agonism | Q8TDD5 | HEK293 TRPML3-YFP, Fluo-8 calcium fluorescence; 100% = the carbachol control signal | activation, % at 3 µM | 220,000 compounds, 0.29% hits | AID 1448;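 active = activation above its plate's cutoff, the mean activation of the plate's test wells plus 3 SD, cut at about 12% in these data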;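 note: 0% = DMSO only wells and 100% = carbachol wells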
Target sequence (Q8TDD5 whole entry, looked up): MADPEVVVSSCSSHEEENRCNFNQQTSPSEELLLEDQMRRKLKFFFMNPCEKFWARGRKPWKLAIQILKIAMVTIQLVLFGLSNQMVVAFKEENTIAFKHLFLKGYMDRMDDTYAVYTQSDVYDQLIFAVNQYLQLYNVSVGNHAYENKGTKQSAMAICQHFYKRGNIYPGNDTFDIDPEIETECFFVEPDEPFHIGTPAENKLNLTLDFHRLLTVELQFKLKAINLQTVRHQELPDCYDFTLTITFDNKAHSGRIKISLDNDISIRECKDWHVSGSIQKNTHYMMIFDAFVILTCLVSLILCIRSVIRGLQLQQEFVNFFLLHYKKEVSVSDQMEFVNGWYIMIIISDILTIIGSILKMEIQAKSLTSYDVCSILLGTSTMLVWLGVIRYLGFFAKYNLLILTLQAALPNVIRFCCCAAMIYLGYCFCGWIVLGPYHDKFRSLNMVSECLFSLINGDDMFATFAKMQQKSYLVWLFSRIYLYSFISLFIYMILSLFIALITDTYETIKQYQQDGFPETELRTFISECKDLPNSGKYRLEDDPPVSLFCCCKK
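Test system: HEK293 cells stably carrying human TRPML3-YFP; Doses: single dose, 3 µM final nominal compound, 0.3% DMSO final; Schedule: dye loading 1 h 37 °C then 30 min ambient, 125 s read; Technique: Fluo-8 calcium fluorescence; Benchmarks: high control carbachol 87 µM, low control DMSO.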
OX1R antag-1: OX1R (human) antagonism; O43613; OX1R-expressing cells, FRET antagonist read-out; inhibition, % at 6.6 µM; 330,000 compounds, 1.8% hits; AID 485270; in the data active = inhibition mostly above about 38%, no sharp cut-off; inactive = mostly below about 40%;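 note: 0% = agonist challenge alone and 100% = reference antagonist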
OX1R antag-2: human HCRTR1 antagonism; O43613; CHO/OX1R cells, Fluo-8 calcium fluorescence, orexin A; inhibition, % at 5 µM; 330,000 compounds, 0.43% hits; AID 434989;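 active = inhibition above its plate's threshold, mean inhibition of all tested compounds on the plate plus 3 SD, cut at about 37% in these data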;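 note: 0% = orexin A challenge wells and 100% = SB-334867-A antagonist wells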
CHO parental Ca: signal in parental CHO cells, OX1R antagonist counter-screen; AID 463079; parental CHO-K1, ATP-induced calcium, Fluo-8 fluorescence; 330,000 compounds, 0.63% hits; inhibition, % at 5.6 µM;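 active = inhibition above that plate's mean sample inhibition plus 3 SD, cut at about 26% in these data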;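 note: 0% = ATP-challenged DMSO wells and 100% = DMSO wells without ATP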
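material = parental CHO cells | also added = ATP as calcium-mobilizing challenge | dosing = single point at 5.6 µM | detection = intracellular calcium via Fluo-8 no-wash fluorescent dye | read-out = % inhibition | benchmarks = low control ATP plus DMSO, high control DMSO only | repeats = one well per compound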
zfTRPN1 agonist: activates the zebrafish TRPN1 channel; HEK293 zebrafish TRPN1-YFP, Fluo-8 calcium fluorescence; 100% = response to 87 µM carbachol; activation, % at 3 µM; 220,000 compounds, 0.18% hits;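 active = activation above its plate's cutoff, the mean activation of test wells on that plate plus 3 SD, cut at about 19% in these data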;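 note: 0% = DMSO alone and 100% = 87 µM carbachol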
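Material – zebrafish TRPN1-YFP in HEK293 cells · Doses – 3 µM single point · Schedule – dye 1 h 37 °C plus 30 min RT · Signal – Fluo-8 calcium fluorescence, excitation 470-495 nm, emission 515-575 nm · Read-out – % activation versus carbachol response · Control set – carbachol high, DMSO low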
* hit, by the source's call; . = not tested or not shown. Most compounds without a hit are left out; they make up all but 2.5% or so of the library.

SMILES	TRPML3 agonist	OX1R antag-1	OX1R antag-2	CHO parental Ca	zfTRPN1 agonist
O=C(Nc1cccc(Cl)c1)c1ccc2c(c1)SC1=NS(=O)(=O)CCN12	0	.	.	.	-1
O=c1[nH]c(/C=C\c2ccc(O)cc2)nc(O)c1[N+](=O)[O-]	.	47*	-12	6	.
NC(=O)C1CC(=O)N(c2ccc(OCc3ccc(F)cc3)cc2)C1 (centres undefined)	.	7	-18	5	.
C=CCC1(CC=C)CCCN1C(=O)c1cc(COc2cccc(OC)c2)on1	.	11	-4	11	.
COc1ccc(C(=O)NCC2(c3ccc(OC)c(OC)c3)CCCC2)c(OC)c1	.	3	-24	-23	.
O=C(OC[C@H]1O[C@@H](OC(=O)c2cc(O)c(O)c(OC(=O)c3cc(O)c(O)c(O)c3)c2)[C@H](OC(=O)c2cc(O)c(O)c(OC(=O)c3cc(O)c(O)c(O)c3)c2)[C@@H](OC(=O)c2cc(O)c(O)c(OC(=O)c3cc(O)c(O)c(O)c3)c2)[C@@H]1OC(=O)c1cc(O)c(O)c(OC(=O)c2cc(O)c(O)c(O)c2)c1)c1cc(O)c(O)c(OC(=O)c2cc(O)c(O)c(O)c2)c1	.	9	13	-1	.
Cc1ccc(S(=O)(=O)N2CCN(c3cc4c(cc3[N+](=O)[O-])n(C)c(=O)n4C)CC2)cc1	2	16	-6	-10	4
Cc1ccc(C(=O)NC(=S)Nc2cccnc2Cl)cc1	.	17	-19	-14	.
CCOc1cccc2c1OC1(C)CC2NC(=O)N1c1cccc(Cl)c1 (centres undefined)	0	44*	-8	-4	1
Cc1cn([C@H]2C[C@H](O)[C@@H](CCC(=O)NCCCn3ccnc3)O2)c(=O)[nH]c1=O	.	2	-19	-1	.
CCOc1ccc(NC(=O)CN(C)C(=O)c2cccnc2Sc2ccc(Cl)cc2)cc1OCC	.	32	-41	-27	.
O=C(c1ccco1)N1CCN(c2c([N+](=O)[O-])nn(-c3ccc(Cl)cc3)[n+]2[O-])CC1	2	42*	-18	-18	1
COc1ccccc1C(=O)Nc1ccc2c(c1)nc1n2CCSC1	0	54*	8	-12	0
CCOc1cc(S(=O)(=O)Nc2ccc(Cl)cn2)ccc1Cl	0	26	-9	-14	0
O=C(NNC(=O)c1cnccn1)c1cccc([N+](=O)[O-])c1	0	44*	4	-4	0
Cc1ccc(/C=C/c2nnc(-c3cccs3)o2)cc1	-1	42*	-10	-28	-1
O=C(N/N=C/c1cc2c(cc1Br)OCO2)c1cc2ccccc2o1	.	76*	-1	-16	.
C=CCOc1c(CCC)cc(CCC)cc1C(N)=O	-1	-2	3	94*	-2
COc1cc(OC)c2c(=O)cc(-c3ccccc3)oc2c1	0	44*	-30	-16	0
Cc1c(NC(=O)c2cccc(NC(=O)Cc3ccccc3F)c2)c(=O)n(-c2ccccc2)n1C	.	7	-12	-18	.
Cc1ccc(C)c(C(=O)CCC(=O)O)c1	1	1	-11	-1	1
CC(C)CN(CC(C)C)c1ccc(/C=N/n2cnnc2)cc1[N+](=O)[O-]	-1	26	-18	-24	-3
CCCCn1c(N)c(N(CC(C)C)C(=O)c2ccc([N+](=O)[O-])o2)c(=O)[nH]c1=O	.	27	-16	-6	.
C=CCC1(CC=C)CCCN1C(=O)c1cc(COc2cncc(Cl)c2)on1	.	43	31	65*	.
COc1cc(C2NC(=O)NC(c3ccccc3)=C2C(C)=O)c(Br)c(Br)c1O (centres undefined)	.	8	-22	-23	.
SMILES	TRPML3 agonist	OX1R antag-1	OX1R antag-2	CHO parental Ca	zfTRPN1 agonist
COc1ccc(CCN(C)C(=O)c2ccc(S(=O)(=O)NCc3ccco3)cc2)cc1OC	1	20	-28	-10	2
N#C/C(=C/c1ccc(Sc2nc3ccccc3[nH]2)o1)c1ccccc1F	-1	53*	18	-6	-1
O=C(NNc1ccccc1)Nc1ccccc1F	.	13	-11	-3	.
CCN(CC)c1cc(NCCO)c([N+](=O)[O-])c2nonc12	0	53*	-25	-13	-1
O=C(COC(=O)c1ccc2c(c1)OCO2)Nc1ccccc1F	.	5	1	-3	.
CCC(C)(C)c1ccc(OCCCC[n+]2cccc(C)c2)c(C(C)(C)CC)c1	1	.	.	.	-1
Cc1ccc(C(=O)CSc2nc3ccccc3c(=O)[nH]2)cc1C	0	48*	-8	-29	-3
Cc1nc2nc(-c3cccs3)[nH]c2cc1Br	.	43*	0	-5	.
CCc1noc(C)c1C(=O)NCCN1C(=O)S/C(=C\c2ccc(OC)cc2)C1=O	.	58*	-3	23	.
COc1ccc(C2CC(c3cccs3)=NN2c2ccc(C=O)cc2)cc1 (centres undefined)	17*	6	38	29	29*
CC(=O)c1sc2nc(-c3cccs3)cc(C(F)(F)F)c2c1N	5	25	42*	32	12
COc1ccc(Nc2ccc([N+](=O)[O-])cc2[N+](=O)[O-])cc1	-1	16	-29	-3	-3
CCOC(=O)C1=C(C)Nc2ccccc2N/C1=N\S(=O)(=O)c1ccc(Cl)cc1	.	30*	6	-1	.
Oc1ccc(Nc2nc3ccccc3nc2Nc2ccc(O)cc2)cc1	0	23	8	35*	1
O=C(CSc1nnc(-c2ccc3c(c2)OCO3)o1)Nc1c(F)cccc1F	.	4	-10	-7	.
C=Cc1ccc(Cn2nc(-c3ccccc3)ccc2=O)cc1	.	7	-3	50*	.
Cc1ccc(OCCCC(=O)N(C)CC(=O)Nc2ccccc2Br)cc1	.	12	-17	-21	.
O=C(O)c1ccc(OCC(O)Cn2c3ccccc3c3ccccc32)cc1 (centres undefined)	1	13	32	38*	1
N#CC1=C(SCC(=O)Nc2cccc3cccnc23)NC(=O)C(C#N)C12CCCCC2 (centres undefined)	4	39*	-1	-9	3
COc1cccc(OC)c1C(=O)Nc1cc(Cl)ccc1N1CCOCC1	0	53*	-6	-41	0
O=C(CCN1CCN(Cc2ccccc2)CC1)Nc1ccc(OCc2ccccc2)cc1	3	16	13	36*	3
Cc1ccc(/C=c2/sc3nnc(-c4ccccc4Cl)n3c2=O)o1	0	9	-22	-13	1
CC(=O)c1c(O)cc(O)cc1CC(=O)O	1	1	-7	-11	2
